Measurements published in publication PMC7486978 (Molecular pharmaceutics, 2019).
Bridge positions count the residues as written; N and C are the ends. Peptide text beside a SMILES is read from it. * marks the point of attachment. NOTA(2S-Bn(4-NHCS)) = O=C(O)CN1CCN(CC(=O)O)C[C@H](Cc2ccc(NC(=S)*)cc2)N(CC(=O)O)CC1

Tests used:
[1] = In vitro stability in PBS; assay type: physicochemical; details: PBS pH 7.4, 37 °C, 2 h, 14.8 MBq; analytical radio-HPLC
In short: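 ⁶⁸Ga-labelled test compound was prepared by heating precursor with [⁶⁸Ga]GaCl₃ in sodium acetate buffer (final pH about 4.0) at 90 °C for 5 min and used unpurified. Tracer (14.8 MBq) was held in PBS pH 7.4 at 37 °C for 2 h.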

MCF-7 tumor xenograft = test: Small-animal PET/CT imaging, ROI tumor uptake; assay type: in vivo, BALB/c nude mice; details: MCF-7 xenograft, 30 min p.i., n = 4
MCF-7 xenograft mice = test: in vivo; assay type: in vivo, BALB/c nude mice; details: for tumor uptake (biodistribution): no blocking, mean ± SD
MX-1 xenograft mice = test: Post-imaging biodistribution; assay type: in vivo, BALB/c nude mice; details: 1 h p.i., mean ± SD, n = 4
In short: (§1)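 Female BALB/c nude mice were injected s.c. in the right shoulder with 1.0 × 10⁷ cells (MDA-MB-231/MDA-MB-468 grown in L-15 without CO₂; MX-1 in high-glucose DMEM, 10% FBS, 5% CO₂). They were used at tumor size 0.8–1.0 cm and given ⁶⁸Ga-labelled test compound (6.5–9 MBq, 125 μL) by tail vein. PET/CT under 2.0% isoflurane ran at 30 min. Mice were euthanized at 1 h; tissues weighed, γ-counted, decay-corrected %ID/g, mean ± SD.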

[2] = tested on: MDA-MB-468 xenograft mice; test: Post-imaging biodistribution; assay type: in vivo, BALB/c nude mice; details: 1 h p.i., mean ± SD, n = 4
In short: as §1

[3] = tested on: MDA-MB-468 tumor xenograft; test: Small-animal PET/CT imaging, ROI tumor uptake; assay type: in vivo, BALB/c nude mice; details: MDA-MB-468 xenograft, 30 min p.i., 6.5–9 MBq; n = 4
MX-1 tumor xenograft = test: Small-animal PET/CT imaging, ROI tumor uptake; assay type: in vivo, BALB/c nude mice; details: MX-1 xenograft, 30 min p.i., 6.5–9 MBq; n = 4
MCF-7 cells = test: In vitro cell uptake and blocking study; assay type: cell-based, human; details: 100 times excess (100 pmol) nonradioactive RGD, NGR, RGD+NGR or NGR-RGD 15 min in advance; 2 h at 37 °C
[4] = tested on: MDA-MB-231 tumor xenograft; test: Small-animal PET/CT imaging, ROI tumor uptake; assay type: in vivo, BALB/c nude mice; details: MDA-MB-231 xenograft, 30 min p.i., 6.5–9 MBq; n = 4
[5] = tested on: MDA-MB-231 xenograft mice; test: Post-imaging biodistribution; assay type: in vivo, BALB/c nude mice; details: 1 h p.i., mean ± SD, n = 4
In short: as §1

in vivo = assay type: in vivo, BALB/c nude mice; details: female, BALB/c nude, mouse, in vivo, total radioactivity
[6] = MCF-7 xenograft mice, 1 h p.i., n = 4

Row | Molecule | proportion of the intact tracer [1] | tumor uptake (PET ROI), blocked by NGR (MCF-7 tumor xenograft; coinjected unlabeled NGR 20 mg/kg) | tumor uptake (PET ROI), blocked by NGR-RGD (MCF-7 tumor xenograft; coinjected unlabeled NGR-RGD 20 mg/kg) | tumor uptake (PET ROI), blocked by RGD (MCF-7 tumor xenograft; coinjected unlabeled RGD 20 mg/kg) | tumor uptake (PET ROI), blocked by RGD+NGR (MCF-7 tumor xenograft; coinjected unlabeled RGD+NGR 20 mg/kg) | tumor uptake (PET ROI) (MCF-7 tumor xenograft; comparison of tumor types (Figure 5B)) | tumor uptake (biodistribution), blocked with NGR-RGD (MCF-7 xenograft mice; MCF-7 xenograft mice, 1 h p.i., coinjection of excess unlabeled NGR-RGD, n = 4) | tumor uptake (biodistribution), blocked with NGR (MCF-7 xenograft mice; MCF-7 xenograft mice, 1 h p.i., coinjection of excess unlabeled NGR, n = 4) | tumor uptake (biodistribution), blocked with RGD+NGR (MCF-7 xenograft mice; MCF-7 xenograft mice, 1 h p.i., coinjection of excess unlabeled RGD+NGR, n = 4) | tumor uptake (biodistribution), blocked with RGD (MCF-7 xenograft mice; MCF-7 xenograft mice, 1 h p.i., coinjection of excess unlabeled RGD, n = 4) | tumor uptake (biodistribution) (MCF-7 xenograft mice; [6]) | accumulation in the kidneys (biodistribution) (MCF-7 xenograft mice; mouse, in vivo, 1 h) | tumor uptake (biodistribution) (MX-1 xenograft mice) | tumor uptake (biodistribution) [2] | tumor uptake (PET ROI) [3] | tumor uptake (PET ROI) (MX-1 tumor xenograft) | uptake by MCF-7 cells when pretreated with excess of blocking agents (MCF-7 cells) | tumor uptake (PET ROI) [4] | tumor uptake (biodistribution) [5] | tissue uptake at 1 h (in vivo)
1 | c(RGDyK)-PEG4-NOTA-click-PEG4-c(CNGRC) (bicyclic or more) [^68Ga-NGR-RGD] | exceeded 95% | 0.80 ± 0.03 %ID/g | 0.28 ± 0.06 %ID/g | 0.37 ± 0.05 % ID/g | 0.31 ± 0.03 %ID/g | 1.03 ± 0.08 %ID/g | 0.16 ± 0.04 %ID/g | 0.67 ± 0.02 %ID/g | 0.20 ± 0.07 %ID/g | 0.17 ± 0.04 %ID/g | 1.02 ± 0.16 %ID/g | 2.52 ± 0.30 %ID/g | 0.20 ± 0.03 %ID/g | 0.28 ± 0.04 %ID/g | 0.76 ± 0.10 %ID/g | 0.41 ± 0.08 %ID/g | decreased significantly | 1.04 ± 0.06 %ID/g | 0.53 ± 0.05 %ID/g | 
2 | N=C(N)NCCC[C@@H]1NC(=O)CNC(=O)[C@H](CC(N)=O)NC(=O)[C@H](CCCCNC(=S)Nc2ccc(C[C@H]3CN(CC(=O)O)CCN(CC(=O)O)CCN3CC(=O)O)cc2)NC(=O)CC[C@@H](C(N)=O)NC1=O [^68Ga-NGR, metal not drawn, reference compound] (K(NOTA(2S-Bn(4-NHCS)))NGRE-NH2; lactam N-5; C-terminus assumed) |  |  |  |  |  |  |  |  |  |  | 0.14 ± 0.04 %ID/g |  |  |  |  |  |  |  |  | 0.87 ± 0.04 %ID/g
